Assay [1] has as its system A-375. Kind of assay: Cytotoxicity against human A-375 cells assessed as inhibition of cell proliferation measured after 48 hrs by MTS assay. Type of assay: functional, cell-based. To be noted: A-375, 48 h. The method in brief: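 Cells were exposed to a dose range of inhibitor for 48 h, and viability was read by MTS assay in triplicate. GI50 was taken as the concentration giving 50% growth inhibition, averaged from three independent experiments. A375 was cultured in RPMI-1640 with Glutamax. A549 and NCI-H157 were kept in RPMI-1640, and MIA PaCa-2 and U87-MG in DMEM.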

In a further assay the test system is MCF-10A. Kind of assay: Cytotoxicity against human MCF-10A cells assessed as inhibition of cell proliferation by MTS assay. Type of assay: cell-based.
The subject of another assay is HFF. Kind of assay: Cytotoxicity against HFF assessed as inhibition of cell proliferation by MTS assay. Type of assay: cell-based, Homo sapiens.
Assay [2] can be described thus: Antiproliferative activity against human SB-590885-resistant 451Lu cells assessed as reduction in cell viability measured after 48 hrs by MTS assay. Type of assay: functional. The method in brief:
(§1)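 Melanoma lines were grown in RPMI-1640 with Glutamax at 37 °C and 5% CO2. The resistant 451 Lu-R and MEL 1617-R sublines were maintained with 1 µM PLX4720. Cells were incubated with vehicle or inhibitor over a dose range, and viability was read by MTS assay in triplicate.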

Assay [3] is described as follows: Antiproliferative activity against human SB-590885-sensitive 451Lu cells assessed as reduction in cell viability measured after 48 hrs by MTS assay. Type of assay: functional. In outline: as §1
Assay [4] in a line: Antiproliferative activity against human SB-590885-resistant MEL1617 cells assessed as reduction in cell viability measured after 48 hrs by MTS assay. Type of assay: functional, cell-based. In outline: as §1
Assay [5] in a line: Antiproliferative activity against human SB-590885-sensitive MEL1617 cells assessed as reduction in cell viability measured after 48 hrs by MTS assay. Type of assay: functional, cell-based. To be noted: MEL1617, 48 h. In outline: as §1
Assay [6] in a line: Drug metabolism in pH 7.4 phosphate buffer assessed as nitric oxide release at 100 uM measured after 48 hrs by Griess reagent based colorimetric method. The method in brief:
(§2)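 Compound at 100 µM was held at room temperature in pH 7.4 phosphate buffer with 5 mM DTT and 2% DMSO for 2 or 48 h. Griess reagent was added, and after 30 min absorbance was read at 548 nm. NO release (mol NO/mol compound) was derived from a sodium nitrite calibration curve.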

The target in assay [7] is T1, Signal transducer and activator of transcription 3 (Homo sapiens, UniProt P40763). In words: Inhibition of STAT3 phosphorylation at S727 residue in human SB-590885-resistant 451Lu cells measured after 12 hrs by Western blot analysis. To be noted: dose 10-25 µM. In outline:
(§3)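 451 Lu and MEL 1617 pairs, sensitive and resistant; resistant lines maintained in RPMI with 1 µM PLX4720. Treated with 10 and 25 µM for 12 h versus DMSO. Lysates (60 µg protein, 10% SDS-PAGE) immunoblotted for Ser727- and Tyr705-phospho-STAT3, total STAT3, total PAX3, with actin.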

Assay [8] has as its target T1, Signal transducer and activator of transcription 3. In words: Inhibition of STAT3 phosphorylation at S727 residue in human SB-590885-sensitive MEL1617 cells at 10 to 25 uM measured after 12 hrs by Western blot analysis. Type of assay: cell-based. To be noted: dose 10-25 µM. The method in brief:
as §3

For assay [9] the target is unchanged. In words: Inhibition of STAT3 in human SB-590885-sensitive MEL1617 cells assessed as reduction in PAX3 expression at 10 to 25 uM measured after 12 hrs by Western blot analysis. Type of assay: cell-based. To be noted: dose 10-25 µM. The method in brief: as §3
The target is the same in assay [10]. Kind of assay: Inhibition of STAT3 in human SB-590885-resistant 451Lu cells assessed as reduction in PAX3 expression measured after 12 hrs by Western blot analysis. To be noted: dose 10-25 µM. In outline: as §3
Assay [11] has the same target. Kind of assay: Inhibition of STAT3 phosphorylation at Y705 residue in human SB-590885-sensitive 451Lu cells measured after 12 hrs by Western blot analysis. To be noted: dose 10-25 µM. The method in brief: as §3
Assay [12] shares this target. In words: Inhibition of STAT3 phosphorylation at Y705 residue in human SB-590885-resistant 451Lu cells measured after 12 hrs by Western blot analysis. To be noted: dose 10-25 µM. In outline: as §3
For assay [13] the target is unchanged. In words: Inhibition of STAT3 in human SB-590885-sensitive 451Lu cells assessed as reduction in STAT3 transcriptional activity measured after 12 hrs by Dual-luciferase reporter gene assay. In outline:
(§4)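 Cells co-transfected with inducible STAT3-responsive firefly luciferase and constitutive Renilla luciferase constructs (40:1) using Lipofectamine 3000. After 48 h, dose series in DMSO vehicle applied for 12 h, followed by dual-luciferase readout. Firefly signal normalized to Renilla and compared with untreated cells. Run in triplicate; IC50 taken from dose–response curves.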

Assay [14] relates to A-375. In words: Potentiation of compound II-induced cytotoxicity against human A375 cells assessed as compound II IC50 at 12.5 uM measured after 48 hrs by MTS assay (reference value: 16.2 +/- 1.6 uM). Type of assay: functional, cell-based. To be noted: A-375, 48 h.
For assay [15], the target named is T1, Signal transducer and activator of transcription 3. In words: Inhibition of STAT3 phosphorylation at S727 residue in human SB-590885-sensitive 451Lu cells measured after 12 hrs by Western blot analysis. To be noted: dose 10-25 µM. In outline: as §3
Assay [16] shares this target. In words: Inhibition of STAT3 phosphorylation at S727 residue in human SB-590885-resistant MEL1617 cells at 10 to 25 uM measured after 12 hrs by Western blot analysis. Type of assay: cell-based. To be noted: dose 10-25 µM. In outline: as §3
A short description of assay [17]: Drug metabolism in pH 7.4 phosphate buffer assessed as nitric oxide release at 100 uM measured after 2 hrs by Griess reagent based colorimetric method. In outline:
as §2

Assay [18] addresses T1, Signal transducer and activator of transcription 3. Kind of assay: Displacement of FAM-labeled 5-GpYLPQTV-NH2 from recombinant GST-tagged STAT3 (unknown origin) preincubated for 30 mins followed by FAM-labeled 5-GpYLPQTV-NH2 addition and measured after 30 mins by fluorescence assay. To be noted: time 60.0 min. The method in brief:
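GST-STAT3 (2 µM) was bound to GST beads for 1 h at 4 °C in PBS with 0.1% β-mercaptoethanol, then washed. Bead slurry was incubated with compound dilutions (2.25% DMSO, duplicate) and FAM-GpYLPQTV-NH2 peptide. Resin was washed by vacuum filtration and fluorescence read at ex 485/em 535 nm. % displacement was set against the no-compound signal; two independent experiments.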

Assay [19] shares this target. In words: Inhibition of STAT3 in human SB-590885-sensitive MEL1617 cells assessed as reduction in STAT3 transcriptional activity measured after 12 hrs by Dual-luciferase reporter gene assay. Type of assay: cell-based. In outline: as §4
For assay [20] the target is unchanged. In words: Inhibition of STAT3 phosphorylation at Y705 residue in human SB-590885-resistant MEL1617 cells at 10 to 25 uM measured after 12 hrs by Western blot analysis. To be noted: dose 10-25 µM. Type of assay: cell-based. In outline:
as §3

Assay [21] has the same target. In words: Inhibition of STAT3 phosphorylation at Y705 residue in human SB-590885-sensitive MEL1617 cells at 10 to 25 uM measured after 12 hrs by Western blot analysis. Type of assay: cell-based. To be noted: dose 10-25 µM. The method in brief:
as §3

Assay [22] shares this target. Kind of assay: Inhibition of STAT3 in human SB-590885-resistant MEL1617 cells assessed as reduction in STAT3 transcriptional activity measured after 12 hrs by Dual-luciferase reporter gene assay. Type of assay: cell-based. In outline: as §4
Assay [23] has the same target. Kind of assay: Inhibition of STAT3 in human SB-590885-resistant MEL1617 cells assessed as reduction in PAX3 expression at 10 to 25 uM measured after 12 hrs by Western blot analysis. Type of assay: cell-based. To be noted: dose 10-25 µM. In outline: as §3
For assay [24] the target is unchanged. In words: Inhibition of STAT3 in human SB-590885-resistant 451Lu cells assessed as reduction in STAT3 transcriptional activity measured after 12 hrs by Dual-luciferase reporter gene assay. The method in brief:
as §4

Assay [25] has the same target. In words: Inhibition of STAT3 in human SB-590885-sensitive 451Lu cells assessed as reduction in PAX3 expression measured after 12 hrs by Western blot analysis. To be noted: dose 10-25 µM. In outline:
as §3

The record followed here is ChEMBL document CHEMBL4715843, “NO-releasing STAT3 inhibitors suppress BRAF-mutant melanoma growth” (Eur J Med Chem, 2020).

Calls of active or inactive are those of the source. The rule behind the calls is not given here.

T1 sequence (P40763 whole entry): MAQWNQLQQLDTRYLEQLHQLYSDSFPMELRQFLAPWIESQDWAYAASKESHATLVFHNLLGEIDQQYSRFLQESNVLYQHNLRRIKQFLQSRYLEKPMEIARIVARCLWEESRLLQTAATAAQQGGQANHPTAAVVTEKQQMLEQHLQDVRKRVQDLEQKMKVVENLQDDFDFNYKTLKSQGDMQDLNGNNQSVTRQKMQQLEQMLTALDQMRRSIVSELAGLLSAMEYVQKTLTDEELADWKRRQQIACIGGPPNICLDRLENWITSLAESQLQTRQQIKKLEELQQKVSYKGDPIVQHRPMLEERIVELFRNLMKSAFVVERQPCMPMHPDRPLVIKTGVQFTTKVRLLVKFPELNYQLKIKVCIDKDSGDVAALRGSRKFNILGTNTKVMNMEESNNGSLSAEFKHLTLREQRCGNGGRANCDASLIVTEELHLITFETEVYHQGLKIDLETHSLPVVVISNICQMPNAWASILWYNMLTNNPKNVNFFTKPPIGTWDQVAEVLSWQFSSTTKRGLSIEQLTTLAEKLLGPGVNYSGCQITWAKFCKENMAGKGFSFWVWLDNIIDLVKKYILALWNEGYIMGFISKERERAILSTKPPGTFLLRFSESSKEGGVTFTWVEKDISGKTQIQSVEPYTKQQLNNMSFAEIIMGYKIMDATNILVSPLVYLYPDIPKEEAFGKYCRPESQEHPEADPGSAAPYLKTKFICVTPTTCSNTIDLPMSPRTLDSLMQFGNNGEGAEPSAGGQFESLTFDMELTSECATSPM

Turning to `O=C(Nc1nnc(-c2ccco2)o1)c1cc(-c2ccccc2)nc2ccccc12`, the IC50 in the assay with A-375 [1] stood at 16.2 µM; in the assay with MCF-10A (Homo sapiens, MCF-10A, read-out: IC50), 33.4 µM; in the assay on HFF (Homo sapiens, HFF, read-out: IC50) it was 72.2 µM.

For `CCCS(=O)(=O)Nc1ccc(F)c(C(=O)c2c[nH]c3ncc(Cl)cc23)c1F` [PLX-4720], the concentration for half-maximal inhibition (IC50) result in assay [2] (451lu) is “Not Active”; in assay [3], 0.062 µM; in assay [4] (mel1617), “Not Active”; in [5], 0.084 µM.

Turning to `COc1ccc2nc(-c3ccc(Cl)cc3)cc(-c3nnc(SCC(=O)Nc4ccc(/C(C)=N\O)cc4)n3-c3ccccc3)c2c1`, the figures for the Drug metabolism in assay [6] and in [17] were 30% and 15%, respectively. For the same compound, the inhibition result in assay [7], in [8], in assay [9], in assay [10], in [11] and in assay [12] was “inactive” each time. In addition, the inhibition result in assay [15], in assay [16], in assay [18], in assay [20], in assay [21] and in assay [23] was “inactive” in each case. Moreover, the inhibition entry in [25] was “inactive”. Further, the IC50 in the assay with A-375 [1] is over 100 µM; in assay [2] (Homo sapiens, 451Lu, 48 h, read-out: IC50), over 50 µM; in assay [13], 54 µM; in [3], over 50 µM; in the assay on A-375 [14], 6.8 µM; in [4] (Homo sapiens, MEL1617, 48 h, read-out: IC50) it was over 50 µM. The IC50 in assay [19] was 75 µM; in the assay on MCF-10A (mcf-10a) it was “Not Active”; in the assay with HFF (hff), “Not Active”; in [22], 35.2 µM; in [5], over 50 µM; in [24], 40.5 µM.
